target: T1, Protein-glutamine gamma-glutamyltransferase (Homo sapiens, UniProt P21980); experiment: Inhibition of human recombinant TG2 expressed in Escherichia coli
T1 sequence (P21980 whole entry): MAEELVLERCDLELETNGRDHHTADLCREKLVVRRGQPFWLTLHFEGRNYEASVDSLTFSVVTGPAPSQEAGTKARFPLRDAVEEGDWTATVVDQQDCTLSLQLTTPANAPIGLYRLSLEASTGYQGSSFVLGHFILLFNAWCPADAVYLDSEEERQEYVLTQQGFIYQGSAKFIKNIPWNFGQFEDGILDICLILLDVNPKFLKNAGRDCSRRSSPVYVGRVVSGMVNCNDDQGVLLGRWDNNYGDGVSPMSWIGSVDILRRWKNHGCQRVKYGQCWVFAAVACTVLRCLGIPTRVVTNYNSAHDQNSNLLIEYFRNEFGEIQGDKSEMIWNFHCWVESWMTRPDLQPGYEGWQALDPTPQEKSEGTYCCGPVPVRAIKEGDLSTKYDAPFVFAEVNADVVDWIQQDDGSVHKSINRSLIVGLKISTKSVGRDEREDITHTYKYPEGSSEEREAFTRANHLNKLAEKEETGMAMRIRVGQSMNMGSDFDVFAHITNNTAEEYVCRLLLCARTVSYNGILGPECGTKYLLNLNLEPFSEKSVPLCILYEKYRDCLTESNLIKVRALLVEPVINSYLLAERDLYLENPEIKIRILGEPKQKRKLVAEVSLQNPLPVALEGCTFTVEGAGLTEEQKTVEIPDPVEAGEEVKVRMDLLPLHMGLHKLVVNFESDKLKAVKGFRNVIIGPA
How it was run: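 Enzyme purified to >90%. Inhibitor at 0.001–0.3 mM. Reaction started by adding TG2; NADH loss read at 340 nm. KI and kinh came from fitting progress curves to irreversible-inhibition equations.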

Which Ki does the source give for `O=C(N[C@@H](Cc1ccc(O)cc1)C(=O)NCC1CC(Br)=NO1)OCc1cnc2ccccc2c1` (some centres undefined) here?
Its Ki is 41 µM.

Which Ki does the source give for `O=C(N[C@@H](Cc1c[nH]c2ccc(F)cc12)C(=O)NCC1CC(Br)=NO1)OCc1cnc2ccccc2c1` (some centres undefined) here?
The Ki was 4 µM.

For `O=C(NC(Cc1c[nH]c2cc(F)ccc12)C(=O)NCC1CC(Br)=NO1)OCc1ccccc1` (centres undefined), which Ki is on record?
The Ki was 18 µM.

Which Ki does the source give for `O=C(NC(Cc1c[nH]c2ncccc12)C(=O)NCC1CC(Br)=NO1)OCc1ccccc1` (centres undefined) here?
The Ki was 22 µM.

`O=C(NC(Cc1c[nH]c2cccc(F)c12)C(=O)NCC1CC(Br)=NO1)OCc1ccccc1` (centres undefined) was tested. Which Ki did it give?
Its Ki is 99 µM.

`O=C(NC[C@@H]1CC(Br)=NO1)[C@@H]1CCCN1C(=O)OCc1cnc2ccccc2c1` was tested. Which Ki did it give?
Its Ki is 11 µM.

For `O=C(N[C@@H](Cc1c[nH]c2ccc(F)cc12)C(=O)NC[C@@H]1CC(Br)=NO1)OCc1cnc2ccccc2c1`, which Ki is on record?
The Ki was 1.3 µM.

For `O=C(NC(Cc1c[nH]c2ccc(F)cc12)C(=O)NCC1CC(Br)=NO1)OCc1cnc2ccccc2c1` (centres undefined), which Ki is on record?
Its Ki is 18 µM.

How did the Ki turn out when `O=C(NC(Cc1c[nH]c2ccc(O)cc12)C(=O)NCC1CC(Br)=NO1)OCc1cnc2ccccc2c1` (centres undefined) was run?
The Ki was 34 µM.

Which Ki does the source give for `O=C(N[C@@H](Cc1ccc(O)cc1)C(=O)NC[C@@H]1CC(Br)=NO1)OCc1ccccc1` here?
The Ki was 68 µM.

With `COc1ccc2[nH]cc(CC(NC(=O)OCc3cnc4ccccc4c3)C(=O)NCC3CC(Br)=NO3)c2c1` (centres undefined) as the compound, how does the Ki read?
The Ki was 51 µM.

`O=C(N[C@@H](Cc1ccc(O)cc1)C(=O)NC[C@@H]1CC(Br)=NO1)OCc1cnc2ccccc2c1` was tested. Which Ki did it give?
The Ki was 30 µM.

How did the Ki turn out when `O=C(NC(Cc1c[nH]c2ccc(F)cc12)C(=O)NCC1CC(Br)=NO1)OCc1ccccc1` (centres undefined) was run?
Its Ki is 19 µM.

`O=C(NCC1CC(Br)=NO1)C1Cc2ccccc2N1C(=O)OCc1ccccc1` (centres undefined) was tested. Which Ki did it give?
Its Ki is 138 µM.

— ChEMBL document CHEMBL1138203, “Structure-activity relationship analysis of the selective inhibition of transglutaminase 2 by dihydroisoxazoles” (J Med Chem, 2006)
